This note sets out measurements from ChEMBL document CHEMBL3808369, “Identification of Cyproheptadine as an Inhibitor of SET Domain Containing Lysine Methyltransferase 7/9 (Set7/9) That Regulates Estrogen-Dependent Transcription” (J Med Chem, 2016).

The source made the active and inactive calls. The calls are words filed in the database; no cut-off is given here.

Data set [1] deals with T1, Histone-lysine N-methyltransferase SUV39H1 (Homo sapiens) (UniProt O43463).
T1 sequence (whole entry): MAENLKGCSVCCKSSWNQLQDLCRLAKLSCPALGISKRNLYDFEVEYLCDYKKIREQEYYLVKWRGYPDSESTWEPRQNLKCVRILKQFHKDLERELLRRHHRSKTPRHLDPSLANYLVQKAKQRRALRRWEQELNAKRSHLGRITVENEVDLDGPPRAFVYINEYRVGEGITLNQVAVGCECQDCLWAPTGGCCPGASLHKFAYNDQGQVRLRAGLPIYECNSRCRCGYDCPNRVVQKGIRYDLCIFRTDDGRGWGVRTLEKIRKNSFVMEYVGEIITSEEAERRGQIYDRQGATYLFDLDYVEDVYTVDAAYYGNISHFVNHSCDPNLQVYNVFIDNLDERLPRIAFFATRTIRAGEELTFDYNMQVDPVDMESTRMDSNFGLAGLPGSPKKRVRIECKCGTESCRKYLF
The data set is described as follows: Inhibition of Suv39h1 (unknown origin) by ELISA.

Data set [2] has as its target Histone-lysine N-methyltransferase, H3 lysine-79 specific (Homo sapiens) (UniProt Q8TEK3). The data set is described as follows: Inhibition of Dot1L (unknown origin) by AlphaELISA.
In another data set the test system is Mus musculus. As to the kind of experiment: Effect on body weight in Balb/c-nu/nu mouse xenografted with Fucci introduced human MCF7 cells at 20 mg/kg, ip qd administered as continuous dose for 8 days measured every 3 to 4 days until day 15. In kind it is ADME, organism-based. To be noted: in vivo. A digest of the protocol:
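Female Balb/C-nu/nu mice, 7 weeks old, each inoculated with about 2 × 10^7 Fucci-MCF7 cells in the mammary gland. Dosing started when tumors reached about 100 mm3, 13 days after inoculation. 20 mg/kg given ip once daily, days 1–8, in saline with 10% ethanol; a vehicle group ran alongside. Caliper tumor volume (a2b)/2 and body weight were recorded every 3 or 4 days to day 15. Six mice per group, mean ± SE.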
In general terms: Xenograft models place foreign cells or tissue in a host animal.

Data set [3] concerns the target T2, Histone-lysine N-methyltransferase EHMT2 (Homo sapiens) (UniProt Q96KQ7).
T2 sequence (whole entry): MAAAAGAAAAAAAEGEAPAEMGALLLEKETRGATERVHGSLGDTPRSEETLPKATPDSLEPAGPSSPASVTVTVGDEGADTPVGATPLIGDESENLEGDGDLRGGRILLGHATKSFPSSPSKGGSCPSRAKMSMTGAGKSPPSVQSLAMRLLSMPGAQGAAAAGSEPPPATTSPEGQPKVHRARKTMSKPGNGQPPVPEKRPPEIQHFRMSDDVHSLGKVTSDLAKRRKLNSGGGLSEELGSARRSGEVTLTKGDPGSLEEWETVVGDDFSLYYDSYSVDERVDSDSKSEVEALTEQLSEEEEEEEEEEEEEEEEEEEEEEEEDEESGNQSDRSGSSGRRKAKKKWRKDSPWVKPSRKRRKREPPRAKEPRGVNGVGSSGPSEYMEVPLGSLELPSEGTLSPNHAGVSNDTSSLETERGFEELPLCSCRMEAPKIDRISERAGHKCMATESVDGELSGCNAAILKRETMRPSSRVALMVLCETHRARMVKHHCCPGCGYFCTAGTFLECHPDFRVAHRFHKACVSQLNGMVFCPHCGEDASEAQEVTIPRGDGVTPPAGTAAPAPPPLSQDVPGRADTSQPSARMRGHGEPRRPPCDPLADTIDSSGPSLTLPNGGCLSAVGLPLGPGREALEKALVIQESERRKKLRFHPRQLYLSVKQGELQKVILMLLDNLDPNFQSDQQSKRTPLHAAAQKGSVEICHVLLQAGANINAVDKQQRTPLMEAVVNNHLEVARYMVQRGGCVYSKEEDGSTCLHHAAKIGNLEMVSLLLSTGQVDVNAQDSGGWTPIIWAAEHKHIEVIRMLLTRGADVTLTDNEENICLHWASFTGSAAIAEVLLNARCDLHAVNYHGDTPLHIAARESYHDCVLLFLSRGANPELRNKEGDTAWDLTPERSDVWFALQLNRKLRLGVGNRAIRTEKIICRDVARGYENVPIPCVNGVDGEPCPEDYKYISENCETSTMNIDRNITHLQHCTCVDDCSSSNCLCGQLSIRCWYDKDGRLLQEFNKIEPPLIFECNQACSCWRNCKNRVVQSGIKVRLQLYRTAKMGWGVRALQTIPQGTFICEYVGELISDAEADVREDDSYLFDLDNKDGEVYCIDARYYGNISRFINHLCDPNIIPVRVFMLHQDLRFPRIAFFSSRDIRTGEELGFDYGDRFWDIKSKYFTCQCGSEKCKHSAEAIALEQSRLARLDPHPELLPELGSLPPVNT
As to the kind of experiment: Inhibition of G9a (unknown origin) by AlphaELISA.

Data set [4] concerns the target T3, Histone-lysine N-methyltransferase SETD7 (Homo sapiens, UniProt Q8WTS6).
T3 sequence (Q8WTS6 whole entry): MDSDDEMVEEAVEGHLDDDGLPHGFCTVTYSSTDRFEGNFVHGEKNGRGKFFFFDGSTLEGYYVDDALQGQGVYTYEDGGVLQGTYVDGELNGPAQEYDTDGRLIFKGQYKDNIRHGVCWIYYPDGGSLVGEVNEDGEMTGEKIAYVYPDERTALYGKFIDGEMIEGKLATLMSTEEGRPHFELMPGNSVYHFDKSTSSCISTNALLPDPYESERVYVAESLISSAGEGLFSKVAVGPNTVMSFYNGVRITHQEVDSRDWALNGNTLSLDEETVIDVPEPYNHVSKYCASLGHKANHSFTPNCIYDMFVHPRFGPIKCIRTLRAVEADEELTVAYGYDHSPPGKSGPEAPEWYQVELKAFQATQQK
As to the kind of experiment: Inhibition of recombinant Set7/9 (unknown origin) expressed in Escherichia coli BL21 (DE3) using Ac-KRSK-MCA peptide/SAM as substrate preincubated for 1 hr followed by substrate addition measured after 15 mins by Dixon plot analysis. A digest of the protocol:
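Fluorogenic HMT kinetics used recombinant His-Set7/9 expressed in E. coli BL21(DE3) (IPTG 0.1 mM, 18 °C, 24 h) and purified on Ni2+ affinity. The methyl acceptor was Ac-KRSK-MCA and the cofactor was SAM. Ki was obtained from a Dixon plot of initial velocity versus inhibitor. Four independent assays, SD.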

Data set [5] deals with T4, Histone-lysine N-methyltransferase SETD7 (Homo sapiens) (UniProt Q8WTS6).
T4 sequence (whole entry): T3 sequence (Q8WTS6 whole entry)
As to the kind of experiment: Inhibition of Set7/9 in human MCF7 cells assessed as half life of ERalpha at 43 uM by immunoblotting analysis in presence of cycloheximide (reference value: 15.6 +/- 1.2 hrs). In kind it is cell-based. The gist of the method:
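MCF7 cells treated with or without 43 μM drug in the presence of 1 μg/mL cycloheximide for various times. ERα immunoblotted from RIPA lysates and band intensity quantified to derive half-life. Three independent assays.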
For orientation: A western blot detects proteins with antibodies after separation by electrophoresis.

Another data set relates to MCF7. The data set is described as follows: Antitumor activity against Fucci introduced human MCF7 cells xenografted in Balb/c-nu/nu mouse at 20 mg/kg, ip qd administered as single dose. The format is functional, organism-based. A digest of the protocol: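 Female Balb/C-nu/nu mice, 7 weeks old, carried mammary Fucci-MCF7 xenografts (about 2 × 10^7 cells) grown to about 100 mm3. A single ip dose of 20 mg/kg in saline with 10% ethanol was given on day 1; a vehicle group ran alongside. Caliper tumor volume (a2b)/2 and body weight were recorded every 3 or 4 days to day 15. Tumor volume relative to day 1; six mice, mean ± SE.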

Histone-lysine N-methyltransferase, H3 lysine-79 specific (Homo sapiens), sequence (Q8TEK3 whole entry, looked up): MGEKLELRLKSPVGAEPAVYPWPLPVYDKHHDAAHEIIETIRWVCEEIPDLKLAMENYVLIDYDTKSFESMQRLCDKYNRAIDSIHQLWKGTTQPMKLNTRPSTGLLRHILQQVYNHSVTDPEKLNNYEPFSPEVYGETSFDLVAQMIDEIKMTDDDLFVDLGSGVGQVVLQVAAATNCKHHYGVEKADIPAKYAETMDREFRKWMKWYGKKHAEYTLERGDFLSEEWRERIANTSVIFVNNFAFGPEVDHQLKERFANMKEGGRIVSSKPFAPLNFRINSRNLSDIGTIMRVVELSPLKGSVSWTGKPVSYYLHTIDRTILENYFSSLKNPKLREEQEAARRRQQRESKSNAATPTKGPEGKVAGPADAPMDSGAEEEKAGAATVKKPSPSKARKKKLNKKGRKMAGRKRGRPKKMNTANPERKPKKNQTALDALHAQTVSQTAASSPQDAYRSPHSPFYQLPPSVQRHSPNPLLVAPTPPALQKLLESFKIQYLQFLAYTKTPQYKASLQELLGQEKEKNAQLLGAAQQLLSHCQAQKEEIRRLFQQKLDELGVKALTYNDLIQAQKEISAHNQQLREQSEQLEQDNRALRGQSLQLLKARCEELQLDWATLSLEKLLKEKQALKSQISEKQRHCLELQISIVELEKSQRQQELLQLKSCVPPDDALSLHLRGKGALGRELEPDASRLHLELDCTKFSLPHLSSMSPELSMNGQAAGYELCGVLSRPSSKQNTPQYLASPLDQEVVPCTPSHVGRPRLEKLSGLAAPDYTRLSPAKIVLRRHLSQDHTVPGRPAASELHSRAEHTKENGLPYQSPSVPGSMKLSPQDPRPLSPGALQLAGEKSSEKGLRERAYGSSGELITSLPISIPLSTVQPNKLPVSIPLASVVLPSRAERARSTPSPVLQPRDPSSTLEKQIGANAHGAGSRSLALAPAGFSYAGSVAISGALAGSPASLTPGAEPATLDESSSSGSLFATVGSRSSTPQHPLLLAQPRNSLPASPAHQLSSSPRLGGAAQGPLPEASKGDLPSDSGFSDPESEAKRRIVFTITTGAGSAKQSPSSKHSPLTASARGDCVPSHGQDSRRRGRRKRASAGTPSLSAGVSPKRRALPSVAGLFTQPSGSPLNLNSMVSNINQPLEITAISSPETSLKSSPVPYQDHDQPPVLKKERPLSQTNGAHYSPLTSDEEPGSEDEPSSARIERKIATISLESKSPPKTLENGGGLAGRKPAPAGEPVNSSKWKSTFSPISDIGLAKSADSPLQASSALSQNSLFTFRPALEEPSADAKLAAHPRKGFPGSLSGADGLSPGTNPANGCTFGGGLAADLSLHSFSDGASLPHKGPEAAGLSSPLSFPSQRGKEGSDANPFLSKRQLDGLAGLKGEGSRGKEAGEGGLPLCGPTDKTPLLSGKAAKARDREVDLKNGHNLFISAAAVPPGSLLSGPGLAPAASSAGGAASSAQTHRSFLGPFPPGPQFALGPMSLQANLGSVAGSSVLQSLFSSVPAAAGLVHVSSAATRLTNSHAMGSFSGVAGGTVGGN

The Ki is a measure of affinity in units of concentration, obtained from inhibition or displacement. For `CN1CCC(=C2c3ccccc3C=Cc3ccccc32)CC1` [CYPROHEPTADINE], the inhibition entry in data set [1], in data set [2] and in data set [3] was “Active” throughout. Further, the Activity result in the data set on Mus musculus is given as “Non-toxic”. For the same compound, in data set [4], the Ki turned out to be 15 µM. Besides, in data set [5], the T1/2 came to 10.3 h. For the same compound, in the data set on MCF7, the TGI result is “Active”.
